From PubChem BioAssay
The list is not random: actives were taken first. Their share in the collection is about 3.3%.
SIAE inh = inhibitors of human sialic acid acetylesterase SIAE. 0.69% of 370,000 active. SIAE FP-Rh probe binding, fluorescence polarization. Q9HAT2. inhibition, % at 9.66 µM;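 active = inhibition above a cutoff: mean of compounds within the control limits plus 3 SD of those, cut at about 17% in these data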
HTRA1 inh = blocks human HTRA1 serine peptidase; Q92743; recombinant HTRA1, FP-rhodamine activity-based probe, fluorescence polarization; inhibition, % at 5.96 µM; 0.5% of 340,000 active; AID 504803; in the data active = inhibition above about 36%
rCAG RNA binder = r(CAG) repeat RNA binding. TO-PRO-1 dye displacement fluorescence. inhibition, % at 3 µM. 1.3% of 370,000 active;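 active = inhibition above the plate cutoff, the mean of all test compounds on that plate plus 3 SD, cut at about 35% in these data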;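 note: higher means more dye released from RNA so lower well fluorescence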
PRMT1 FP inh = inhibitors of human PRMT1. recombinant PRMT1, activity-based probe fluorescence polarization. inhibition, % at 2.79 µM. 1.3% of 370,000 active;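 active = inhibition above about 21% made by adding two undisclosed values, limit read from the data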
mABHD4 FP = inhibits mouse alpha/beta hydrolase domain 4. Q8VD66. purified mABHD4, FP-Rh probe fluorescence polarization. inhibition, % at 8.92 µM. 0.54% of 370,000 active. AID 720543;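 active = inhibition exceeding the mean over every tested compound plus 3 SD, cut at about 30% in these data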
Target sequence (Q8VD66 whole entry, looked up, the tested form may be a part): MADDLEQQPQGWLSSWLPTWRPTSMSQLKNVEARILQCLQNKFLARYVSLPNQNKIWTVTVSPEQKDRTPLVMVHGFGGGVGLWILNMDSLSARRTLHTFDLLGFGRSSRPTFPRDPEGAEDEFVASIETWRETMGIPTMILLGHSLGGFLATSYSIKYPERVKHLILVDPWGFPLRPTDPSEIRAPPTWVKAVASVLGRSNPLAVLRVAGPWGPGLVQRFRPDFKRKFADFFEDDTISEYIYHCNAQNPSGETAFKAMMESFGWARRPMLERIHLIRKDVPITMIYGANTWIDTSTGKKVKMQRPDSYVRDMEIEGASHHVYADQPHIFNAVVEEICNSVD
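Material: mouse ABHD4 enzyme, wild type; Benchmarks: S159A mutant high control, sample median low control; Buffer or medium: HEPES pH 7.0, NaCl, Pluronic buffer; Signal: fluorescence polarization; Read-out: percent inhibition of probe binding, normalized to plate controls; Timing: pre-incubation 45 min, probe exposure 60 min, at 25 °C; Dosing: 8.92 µM, single dose.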
SIAE inh conf = confirmation of human SIAE inhibitors | 13% of 2,300 active | SIAE FP-Rh activity-based probe, fluorescence polarization | shares compounds with SIAE inh | inhibition, % at 9.66 µM;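 active = mean inhibition of the replicates above the hit cutoff set in the primary screen, cut at about 17% in these data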;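 note: inhibitors lower polarization as more probe stays unbound to SIAE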
A number is an active result; – = inactive; · = not tested or not shown; ! = repeats disagree.

SMILES	SIAE inh	HTRA1 inh	rCAG RNA binder	PRMT1 FP inh	mABHD4 FP	SIAE inh conf
CC(C)(C)OC(=O)NCCc1nnc(SCC(=O)c2ccc(Cl)cc2)o1	–	–	–	–	–	·
Cc1cccc(-n2c(Cc3ccccc3)n[nH]c2=S)c1	–	–	–	–	–	·
COc1ccccc1N(Cc1ccccc1)S(=O)(=O)c1cccc(C(=O)O)c1	–	–	–	–	–	·
O=C(c1cccc(Cl)c1)C1CCCN(C(=O)c2ccoc2)C1 (stereo not drawn)	–	–	–	–	–	·
COc1ccc(N2C(=O)CSC2c2cccc(OC)c2OC)cc1 (stereo not drawn)	23	–	–	–	–	–
CC(C)/C=N/Nc1nc(-c2ccc(Br)cc2)cs1	18	–	–	–	–	–
O=C(COC(=O)CCS(=O)(=O)c1ccc(Cl)cc1)NCCc1ccc(Cl)cc1Cl	–	–	–	–	–	·
CC1CCC/C(=N/NC(=O)c2ccccc2-n2cccc2)C1 (stereo not drawn)	42	–	–	–	–	–
C[C@H]1[C@@H](NC(=O)c2ccc(O)cc2)CC[C@@]23CCCN2C(=O)CCC[C@@H]13	–	·	·	–	–	·
O=C(CNC1C(=O)Nc2ccccc21)Sc1ccccc1 (stereo not drawn)	–	–	–	–	–	·
CN(C)c1ccc(C2Nc3cccc4cccc(c34)N2)cc1	38.0	–	–	–	–	–
CC(C)CC(C(=O)O)N1C(=O)C2C3CC(C2C1=O)C1C(c2ccccc2)c2sc(=O)[nH]c2SC31 (stereo not drawn)	–	–	–	–	–	·
Clc1ccc(SCc2csc(N3CCOCC3)n2)cc1	18	–	–	–	–	–
COCCCNC(=O)c1cc(Sc2ccc(F)cc2)nc2ccccc12	18	–	–	–	–	–
COc1ccccc1C1=NOC(Cn2c(NCC3CCCO3)nc3c2c(=O)n(C)c(=O)n3C)C1 (stereo not drawn)	17.4	–	–	–	–	–
O=C(CCc1ccco1)CCc1ccco1	–	–	–	–	–	·
Nc1ncnc2c1ncn2[C@@H]1O[C@H](C(=O)N[C@@H](CO)c2ccccc2)[C@@H](O)[C@H]1O	17	·	–	–	–	19
CCc1ccccc1NC(=O)c1onc(C)c1Cl	32	–	–	–	–	–
COc1cc(/C=N/NC(=O)c2ccccc2)ccc1O	–	–	–	–	–	·
O=C1CSc2ccc(S(=O)(=O)NCc3ccc(Cl)cc3)cc2N1	–	–	–	–	–	·
COc1ccc(C(C)(C)C)cc1NC(=O)CCCn1c(=O)oc2ccccc21	76	–	–	–	–	–
COc1ccc(CN(CCN(C)C)c2ccccn2)cc1	–	–	–	–	–	·
CCn1c2ccc(C)cc2c2nnc(SCCN3CCOCC3)nc21	–	–	–	–	–	·
CCN(CC)CCOC(=O)c1ccc(NC(=O)c2cn(-c3ccccc3)nc2-c2cccs2)cc1	–	–	–	–	–	·
Cc1nc2c3ccccc3nc(NNC(=O)CCC(=O)N3CCC(C)CC3)n2n1	22.6	–	–	–	–	–
SMILES	SIAE inh	HTRA1 inh	rCAG RNA binder	PRMT1 FP inh	mABHD4 FP	SIAE inh conf
O=C(N/N=C\c1c(O)ccc2ccccc12)c1ccc(O)cc1	27	–	–	–	–	–
Cc1cccc2nc3c(nc12)CCCC3	–	–	–	–	–	·
Cc1ccc(S(=O)(=O)N2CCOC23CCN(S(=O)(=O)c2cccs2)CC3)cc1	18.3	–	–	–	–	–
CCCCn1c(N)c(N(C(=O)CSc2nnnn2-c2ccccc2)C2CCCC2)c(=O)[nH]c1=O	22	–	–	–	–	–
Cc1ccc(S(=O)(=O)C[C@@H]2OC[C@H](Cc3ccccc3)N2S(=O)(=O)c2ccc(C)cc2)cc1	–	·	–	–	–	·
CN(C)C(=O)N1CCN(C(=O)[C@H](CCc2ccccc2)NC(=O)[C@H]2O[C@@H](n3cnc4c(N)ncnc43)[C@H](O)[C@@H]2O)CC1	36	·	–	–	–	43
CC12CCC(C)(O1)C1C(=O)N(c3nccs3)C(=O)C12 (stereo not drawn)	–	–	–	–	–	·
CCn1ncc(/C=N\NC(=O)c2ccc3c(c2)c(C)c(C)n3Cc2ccccc2)c1C	37.8	–	–	–	–	–
Cc1ccc(C(=O)Oc2coc(CSc3ncccn3)cc2=O)cc1[N+](=O)[O-]	–	·	·	–	–	·
Cc1cccc(-c2c3c(=O)n(C)c(=O)n(C)c3cn2CC2CCCO2)c1 (stereo not drawn)	19	–	–	–	–	–
OC(c1ccccc1)(c1ccccc1)C1CCN(CCCOc2ccncc2)CC1	22	·	–	–	–	–
COc1ccccc1C(=O)N1CCN(C(=O)[C@H]2O[C@@H](n3cnc4c(N)ncnc43)[C@H](O)[C@@H]2O)CC1	23	·	–	–	–	21
CSc1ccc(C(=S)N2CCN(C)CC2)cc1	–	–	–	–	–	·
CC(=NCc1cccc(Cl)c1)c1nc(-c2ccco2)oc1O	21	–	–	–	–	–
CCNC(=O)NC(=O)C(C)Sc1nnc(COc2ccccc2Cl)o1 (stereo not drawn)	28.7	–	–	–	–	–
C[C@H](c1ccccc1)N1C[C@@H](COCc2ccccc2)Oc2cc(N3CC[C@@H](N(C)C)C3)ccc2S1(=O)=O	18	·	–	–	–	–
C/C(CC(=O)Nc1ccc2c(c1)OCCO2)=N\NC(=O)Cc1ccc(Cl)cc1	–	–	–	–	–	·
O=C(OCC(=O)c1cccs1)c1ccccc1	–	–	–	–	–	·
Cc1ccc(O)c(Nc2c3ccccc3nc3ccccc23)c1	37	–	–	–	–	–
COc1cccc(CN2CCNC(=O)C2CC(=O)NCc2cn3ccccc3n2)c1OC (stereo not drawn)	21.7	–	–	–	–	–
Clc1ccc([C@H]2OC[C@@]3(CNCCN4CCOCC4)CS[C@H](c4ccc(Cl)cc4)N23)cc1	–	·	–	–	–	·
C[C@H](CO)N1C[C@H](C)[C@@H](CN(C)C(=O)NC2CCCCC2)Oc2c(NC(=O)C3CC3)cccc2C1=O	–	–	–	–	–	·
COc1ccccc1/C=C1/C(=O)N(c2ccccc2)N=C1C	–	–	–	–	–	·
CCN1CCCC1CNC(=O)C(=O)NC(C)c1ccccc1 (stereo not drawn)	19.3	–	–	–	–	–
COc1ccc(NC(=O)n2ncc3c(C)cccc32)cc1OC	17.4	–	–	–	–	–
Cc1sc2ncnc(SCC(=O)Nc3nc(-c4ccc(F)c(F)c4)cs3)c2c1C	–	–	–	–	–	·
CCOC(=O)c1c(C)[nH]c(O)c1C=Nc1ccccc1	22.1	–	–	–	–	–
CC(=O)CC[C@H]1CC[C@]2(CCCN(C(=O)C(C)(C)C)C2)O1	–	·	–	–	–	·
